Like-named read-outs stand apart in the source and are kept apart here.

The text below walks through data of paper PMC12936682 (Journal of Pharmaceutical Analysis, 2025).

The target of series [1] is T1, Notum (Homo sapiens, UniProt Q6P988).
T1 sequence (Q6P988 20-496): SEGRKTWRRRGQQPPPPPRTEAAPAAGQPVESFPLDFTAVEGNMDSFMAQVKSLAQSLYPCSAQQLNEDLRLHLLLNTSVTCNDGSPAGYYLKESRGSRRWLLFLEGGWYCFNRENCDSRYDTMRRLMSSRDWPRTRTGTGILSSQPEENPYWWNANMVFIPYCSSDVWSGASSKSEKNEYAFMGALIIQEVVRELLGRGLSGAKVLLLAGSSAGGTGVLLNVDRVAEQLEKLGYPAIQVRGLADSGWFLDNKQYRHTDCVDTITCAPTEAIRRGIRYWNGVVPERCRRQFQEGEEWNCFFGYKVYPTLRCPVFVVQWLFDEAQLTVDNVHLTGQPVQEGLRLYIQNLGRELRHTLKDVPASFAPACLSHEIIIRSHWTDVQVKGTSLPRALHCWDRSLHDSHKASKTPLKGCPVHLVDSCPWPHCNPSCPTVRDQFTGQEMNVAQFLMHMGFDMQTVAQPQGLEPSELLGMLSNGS
Put plainly: Notum inhibition assay. The class given is biochemical. As to conditions: for inhibition manner against Notum: inhibition kinetic analyses, Lineweaver-Burk plots; for time-dependence of Notum inhibition: pre-incubation 3 and 33 min. Summed up: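 Notum expressed and purified per an earlier protocol. The 200 μL mix held 10 μM OPTS, 0.1 M Tris-HCl pH 7.4 and inhibitor, preincubated at 37 °C for 3 min. For time-dependence, parallel preincubations of 3 and 33 min ran before OPTS addition. Product fluorescence was read at ex 403/em 510 nm after subtracting no-enzyme blanks. IC50 came from nonlinear regression.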

Series [2] has as its system MC3T3-E1 cells. Put plainly: CCK-8 cell viability assay. It counts as cell-based. To be noted: CCK-8, Fig. S5. On the technique in general: Tetrazolium dyes change colour on reduction, which living cells bring about.
The subject of series [3] is MC3T3-E1 cells. Put plainly: Osteoblast differentiation: ALP level, ALP staining and alizarin red S staining. The class given is cell-based. As to conditions: for level of ALP: MC3T3-E1 osteoblasts, induced differentiation 5 days, Fig. S6. Summed up: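 MC3T3-E1 cells were grown in DMEM with 10% FBS and 1% penicillin-streptomycin at 37 °C, 5% CO2. Cells were seeded at 2 × 10³ cells/well for 24 h, then moved to induction medium (10 mM β-glycerophosphate, ascorbic acid) with Dex and test compound added together. ALP staining (BCIP/NBT) followed 7 days and 4% paraformaldehyde fixation (RT, 15 min). ARS staining followed 21 days. Both were viewed by microscope.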

Series [4] concerns the target T1, Notum. As to conditions: cited from earlier work.
Series [5] relates to Dex-induced osteoporosis mice. Put plainly: In vivo anti-osteoporosis effects in Dex-induced osteoporosis mice. To be noted: for cortical and cancellous bones (micro-CT, H&E): rhein 40 and 80 mg/kg i.g. 5 weeks, PTH i.p., vs Dex. On the set-up: species or system C57BL/6J mice.
The test system of a further series is healthy mice. Put plainly: Safety assessment of rhein in mice. The class given is in vivo, C57BL/6J mice. To be noted: 200 mg/kg orally once daily for 14 days, vs control. Summed up:
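One group received 0.5% CMC-Na vehicle. The other received test compound at 200 mg/kg orally once daily for 14 days. At the end, serum plus heart, liver, spleen, lung and kidney were collected. Data are mean ± standard deviation, compared by Student's t-test (P < 0.05).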

The conditions of series [6]: cited from earlier work.
For series [7], the system named is MC3T3-E1 cells. Put plainly: RNA sequencing of Dex-challenged osteoblasts. The class given is cell-based. Summed up:
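Dex-treated MC3T3-E1 cells then received test compound and were cultured for 7 days. Total RNA was extracted from control (DMSO), Dex and Dex plus test compound groups for sequencing.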

For series [8] the following is noted: cited from earlier work. This is another data set of the same source.
Where [9] appears, read: treatment 7 days, Dex-challenged MC3T3-E1.

With `Cc1cc(O)c2c(c1)C(=O)c1cc(O)cc(O)c1C2=O` [Emodin], at Notum [1], the IC50 (commonly the point on the concentration scale where inhibition reaches its midpoint) turned out to be 286 ± 23.5 nM; the Ki (usually the dissociation constant of the complex between target and ligand, obtained from inhibition or displacement) is 276 nM; the “inhibition manner against Notum” value is recorded as “competitive”; the “time-dependence of Notum inhibition” value was “not time-dependent”. Also, in the series with MC3T3-E1 cells [2], the “growth rates of MC3T3-E1 cells” value was “not enhanced”. The “level of ALP” value in the series with MC3T3-E1 cells [3] was “significantly up-regulated”. The “pro-differentiation effects on MC3T3-E1 cells” value in the series on MC3T3-E1 cells [3] (relative high dose 5 μM) is “slight pro-differentiation effects”.
Turning to `Cn1c(=O)c2c(ncn2C)n(C)c1=O` [caffeine], at Notum [4] (previously reported natural Notum inhibitor ref 46), the IC50 was 200000 nM.
As for `Cc1cc(O)c2c(c1)C(=O)c1cccc(O)c1C2=O` [Chrysophanol], on Notum [1], the midpoint of inhibition, the IC50, lay at 946 ± 55.1 nM and the “time-dependence of Notum inhibition” value was “not time-dependent”.
As to `C=C1C(=O)O[C@@H]2C[C@@]3(C)CCCC(=C)[C@@H]3C[C@H]12` [Isoalantolactone], at Notum [4] (previously reported natural Notum inhibitor ref 41), the IC50 was 60.6 nM.
On to “parathyroid hormone 1–34 [PTH, reference compound]”, for which the “cortical and cancellous bones (micro-CT, H&E)” value in [5] is reported as “thickened significantly”.
Take `O=C(O)c1cc(O)c2c(c1)C(=O)c1cccc(O)c1C2=O` [Rhein]: in the series with healthy mice, the “body weight at the outset and at the end of animal tests” value is given as “no noticeable discrepancy”; the “serum safety indicators (ALB, ALP, ALT, AST, CK, CREA, GLU, TC, TG, TP, BUN)” value is reported as “no significant difference”. Besides, in series [5] (Dex-challenged mice treated with rhein), the “Notum expression levels in cortical bone (immunofluorescence)” value is “significantly suppressed”. Moreover, in series [5], the “cortical and cancellous bones (micro-CT, H&E)” value is recorded as “thickened significantly”. Also, the “BV/TV and BMD at the distal femur” value in series [5] (rhein group, micro-CT) is listed as “did not increase significantly”. The “BMD increase at the mid femur” value in [5] (rhein group, micro-CT, compared with distal femur) is listed as “more prominent”. Besides, the metabolic stability entry in [6] is given as “poor”. For the same compound, on Notum [1], it took 9.98 ± 0.84 nM to reach half-maximal inhibition (IC50), the Ki came to 13.6 nM, the “inhibition manner against Notum” value was “competitive” and the “time-dependence of Notum inhibition” value is recorded as “not time-dependent”. In the series on MC3T3-E1 cells [7] (Dex-challenged MC3T3-E1, RNA sequencing), the “expression of Wnt signaling-related genes (WNT6, GSK3β) and osteogenic differentiation-related genes (RUNX2, BMP4)” value is reported as “significantly restored”. Further, in the series on MC3T3-E1 cells [7] (setting [9]), the “genes downregulated in comparison to the Dex-challenged group” value was found to be 78 and the “genes upregulated in comparison to the Dex-challenged group” value is reported as 67. For the same compound, in [8], the oral bioavailability result is “very lower”. For the same compound, the “growth rates of MC3T3-E1 cells” value in the series on MC3T3-E1 cells [2] is recorded as “not enhanced”. The “reduced ALP staining intensity and decreased matrix mineralisation level” value in the series with MC3T3-E1 cells [3] (0.5 μM, Dex-challenged MC3T3-E1 cells) is recorded as “totally restored”. Further, the “level of ALP” value with MC3T3-E1 cells [3] was “significantly up-regulated”. Also, in the series on MC3T3-E1 cells [3] (dose-dependent, ALP day 7, ARS day 21, Dex-treated MC3T3-E1), the “ALP staining intensity and matrix mineralisation level of osteoblasts” value is recorded as “significantly increased”. Also, the “pro-differentiation effects on MC3T3-E1 cells” value in the series on MC3T3-E1 cells [3] (low dose 0.5 μM) is “more significant pro-differentiation effects”.
